Experimental data gathered from unrelated publications.
Lines come from different studies, so protocols differ.
Observed: cell growth or viability

SMILES	cell line	method	time	IC50
CC(=O)ON=C1C=CC(=C(C#N)c2ccccc2)C=C1	human Fibroblast	MTT	24 h	25.9 µg/mL
Cc1ccc(Cn2nc(-c3ccc(CO)o3)c3ccccc32)cc1	RBE	ATP luminescence	–	1.7 µM
C/C(=N\CCNCC/N=C(\C)c1c(O)c2ccccc2oc1=O)c1c(O)c2ccccc2oc1=O	BEAS-2B	MTT	48 h	13.3 µM
OC1CCN(c2ccc(/C=N/NC(=S)Nc3ccc(Cl)cc3)cc2)CC1	BEAS-2B	MTT	24 h	13.7 µM
CCOC(=O)c1c(C)nc2ccc(-c3ccc(F)c(F)c3)cc2c1O	MDA-MB-468	MTT	48 h	4 µM
COc1cc(Cn2nc(-c3ccc(CO)o3)c3ccccc32)ccn1	RBE	ATP luminescence	–	0.38 µM
C/C(=N\N=C(/C)c1c(O)c2ccccc2oc1=O)c1c(O)c2ccccc2oc1=O	BEAS-2B	MTT	48 h	29.6 µM
Cc1ccc(CNC(=S)N/N=C/c2ccc(N3CCC(O)CC3)cc2)cc1	BEAS-2B	MTT	24 h	15.9 µM
COc1cccc2c1C(=O)c1c(O)c3c(c(O)c1C2=O)C[C@@](O)(C(=O)CO)C[C@@H]3O[C@H]1C[C@H](N)[C@H](O)[C@H](C)O1	BEAS-2B	MTT	48 h	4.08 µM
NCc1ccc(-c2nn(Cc3ccccc3)c3ccccc23)o1	RBE	ATP luminescence	–	2.4 µM
CCOC(=O)c1c(C)nc2ccc(-c3cccc(F)c3)cc2c1O	MDA-MB-468	MTT	48 h	4 µM
CC(O)c1ccc(-c2nn(Cc3ccccc3)c3ccccc23)o1 (stereo not shown)	RBE	ATP luminescence	–	6.92 µM
c1ccc(Cn2nc(-c3nc(-c4ccccc4)n[nH]3)c3ccccc32)cc1	human Fibroblast	–	48 h	72.6 µM
OC1CCN(c2ccc(/C=N/NC(=S)Nc3ccc(Br)cc3)cc2)CC1	BEAS-2B	MTT	24 h	19.8 µM
c1ccc2c(c1)ncn2Cn1cncn1	BEAS-2B	MTT	24 h	264 µM
OCc1ccc(-c2nn(Cc3cccc(Cl)c3)c3ccccc23)o1	RBE	ATP luminescence	–	1.41 µM
CCOC(=O)c1c(C)nc2ccc(-c3ccc(F)cc3)cc2c1O	MDA-MB-468	MTT	48 h	5 µM
Cc1sc2c(c1C)C(c1ccc(Cl)cc1)=N[C@@H](CC(=O)NCCCCNC(=O)COc1cccc3c1C(=O)N(C1CCC(=O)NC1=O)C3=O)c1nnc(C)n1-2 (stereo partly shown)	KATO III	CCK-8	72 h	> 10 µM
OC1CCN(c2ccc(/C=N/NC(=S)NCc3ccc(Cl)cc3)cc2)CC1	BEAS-2B	MTT	24 h	13.4 µM

SMILES	cell line	method	time	IC50
Cc1noc(-c2nn(Cc3ccc(Cl)cc3Cl)c3ccccc23)n1	human Fibroblast	–	48 h	148 µM
COc1cccc2c1C(=O)c1c(O)c3c(c(O)c1C2=O)C[C@@](O)(C(=O)CO)C[C@@H]3O[C@H]1C[C@H](N)[C@H](O)[C@H](C)O1	RBE	–	96 h	0.0214 µM
CC1c2ccccc2CCN1c1ccc(CO)c(Cl)c1 (stereo not shown)	RBE	ATP luminescence	–	< 0.2 µM
Cc1nc2ccc(-c3cccc(F)c3)cc2c(O)c1C(=O)O	MDA-MB-468	MTT	48 h	≥ 100 µM
CCc1nc(C(N)=O)c(Nc2ccc(N3CCC(N4CCN(C)CC4)CC3)c(OC)c2)nc1NC1CCOCC1	MV4-11	resazurin	–	0.025 µM
Fc1ccc2c(-c3nnc(Cc4ccccc4)[nH]3)nn(Cc3ccc(Cl)cc3Cl)c2c1	human Fibroblast	–	48 h	584 µM
COc1cccc(Cn2nc(-c3ccc(CO)o3)c3ccccc32)c1	RBE	ATP luminescence	–	0.468 µM
CCOC(=O)c1c(C)nc2ccc(-c3ccc(OCc4ccccc4)c(F)c3)cc2c1O	MDA-MB-468	MTT	48 h	2 µM
COc1ccc2c(-c3ncc(-c4ccccc4)o3)nn(Cc3ccccc3)c2c1	human Fibroblast	–	48 h	89.9 µM
OCc1ccc(-c2nn(Cc3ccccn3)c3ccccc23)o1	RBE	ATP luminescence	–	0.302 µM
Fc1ccc2c(-c3ncc(-c4ccccc4)o3)nn(Cc3ccccc3)c2c1	human Fibroblast	–	48 h	198 µM
CN1CCC(NC2CCc3[nH]c4c(C(N)=O)ccc(-c5ccccc5Cl)c4c3C2)CC1 (stereo not shown)	RBE	–	96 h	0.00146 µM
COc1ccc2c(-c3nc(-c4ccccc4)no3)nn(Cc3ccncc3)c2c1	human Fibroblast	–	48 h	123 µM
OCn1cncn1	BEAS-2B	MTT	24 h	> 800 µM
Fc1ccc2c(-c3nnc(Cc4ccccc4)s3)nn(Cc3ccc(Cl)cc3Cl)c2c1	human Fibroblast	–	48 h	191 µM
CC(=O)N1CCC(Nc2cc(C(=O)NC[C@H](O)CN3CCc4ccccc4C3)ncn2)CC1	MDA-MB-435S	CCK-8	72 h	> 100 µM
Fc1ccc2c(-c3nnc(Cc4ccccc4)s3)nn(Cc3ccccc3)c2c1	human Fibroblast	–	48 h	605 µM
Cc1cccc(C)c1NC(=S)N/N=C/c1ccc(N2CCC(O)CC2)cc1	BEAS-2B	MTT	24 h	12.7 µM
